ChEMBL document CHEMBL1124636, “3,4-Dihydro-2H-1-benzopyran-2-carboxylic acids and related compounds as leukotriene antagonists” (J Med Chem, 1989)
One block for each compound: values may come before it. Active and inactive are the calls of the source. The calls are words filed in the database; no cut-off is given here.

Experiments:
[1] = test system: Cavia porcellus; assay: Inhibition of leukotriene D4 induced bronchoconstriction in anesthetized guinea pigs after intravenous administration at a dose of 1 mg/kg; type: functional
[2] = test system: Cysteinyl leukotriene receptor (Cavia porcellus); assay: Inhibitory activity to block binding of [3H]leukotriene D4 to LTD4 receptor sites in homogenized guinea pig lung at 10 uM
[3] = test system: Cavia porcellus; assay: Activity against platelet activating factor in guinea pig, no significant inhibition when compound dose (10 mg/kg) given intravenously; Not active.; type: functional, organism-based
[4] = species: Cavia porcellus; assay: In vitro activity to inhibit leukotriene D4 induced contraction of guinea pig trachea; type: functional; details: read-out: pA2 (converted)
Method in brief: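 Guinea pig tracheal smooth muscle contracted by LTD4; pA2 and Schild slope reported.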

[5] = test system: Cavia porcellus; assay: In vivo guinea pig bronchoconstriction against leukotriene C4 when administered a compound dose (mg/kg) intravenously; type: functional; details: Lung, iv, read-out: ID50 (the source's name)
[6] = test system: Cavia porcellus; assay: Inhibitory activity to inhibit arachidonic acid induced bronchoconstriction (when administered at a concentration of 1%, by aerosol); Not active; type: functional, organism-based
[7] = test system: Cavia porcellus; assay: Duration of action of leukotriene D4 as time for inhibition to decrease to 40%, when compound was administered at a concentration of 1%, for 5 min by aerosol; type: ADME, organism-based; details: guinea pig, in vivo, inhaled_or_intranasal
Method in brief: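 Aerosol guinea pig bronchoconstriction with LTD4 challenge; drug given as 1% nebulized solution for 5 min. Duration taken as time for inhibition to fall to 40%.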

[8] = test system: Cavia porcellus; assay: Activity against platelet activating factor in guinea pig (when administered at a concentration of 1%, by aerosol); Not active; type: functional, organism-based
[9] = target: Dual specificity calcium/calmodulin-dependent 3',5'-cyclic nucleotide phosphodiesterase 1A (Bos taurus, UniProt P14100); assay: Inhibition of bovine heart Phosphodiesterase 1A
[10] = test system: Cavia porcellus; assay: Inhibition of leukotriene D4 induced bronchoconstriction in anesthetized guinea pigs after intravenous administration; type: functional; details: read-out: ID50 (the source's name)
Method in brief: (§1)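 Male Hartley guinea pigs, 400–600 g, urethane 2 g/kg ip, jugular cannula, propranolol 0.1 mg/kg iv 5 min before challenge, succinylcholine 1.2 mg/kg iv, ventilated. Vehicle or drug iv 30 s before LTD4 25 µg/kg iv; tracheal pressure change.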

[11] = test system: Cavia porcellus; assay: In vivo guinea pig bronchoconstriction against leukotriene D4 when administered a compound dose (mg/kg) intravenously; type: functional; details: Lung, iv, read-out: ID50 (the source's name); method in brief: as §1
[12] = test system: Cavia porcellus; assay: Duration of action of leukotriene E4 as time for inhibition to decrease to 40%, compound administered at a concentration of 1%,for 5 min by aerosol; type: ADME, organism-based; details: guinea pig, in vivo, inhaled_or_intranasal
Method in brief: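 Aerosol guinea pig bronchoconstriction with LTE4 challenge; drug given as 1% nebulized solution for 5 min. Duration taken as time for inhibition to fall to 40%.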

[13] = test system: Cavia porcellus; assay: Duration of action of leukotriene E4 as time for inhibition to decrease to 40%, compound was administered at a dose of 10 mg/kg; type: ADME, organism-based; parameters: dose 10 mg/kg; details: guinea pig, in vivo
Method in brief: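 Intravenous guinea pig bronchoconstriction with LTE4 challenge; drug 10 mg/kg iv. Duration taken as time for inhibition to fall to 40%.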

[14] = test system: Cavia porcellus; assay: Inhibition of leukotriene D4 induced bronchoconstriction in anesthetized guinea pigs after intravenous administration at a dose of 10 mg/kg; type: functional; method in brief: as §1
[15] = species: Cavia porcellus; assay: In vitro activity to inhibit SRS-A induced contraction of guinea pig ileum
[16] = test system: Cavia porcellus; assay: In vivo guinea pig bronchoconstriction against leukotriene E4 when administered a compound dose(mg/kg) intravenously; type: functional; details: Lung, iv, read-out: ID50 (the source's name)
[17] = test system: Cavia porcellus; assay: In vivo guinea pig bronchoconstriction against leukotriene C4 when administered at a concentration of 1%, by aerosol; NS means no significant inhibition.; type: functional, organism-based; details: Lung
[18] = test system: Cavia porcellus; assay: Activity against histamine induced bronchoconstriction in guinea pig (when administered at a concentration of 1%, by aerosol); Not active; type: functional, organism-based
[19] = test system: Cavia porcellus; assay: (§2) Inhibition of leukotriene D4 induced bronchoconstriction in anesthetized guinea pigs after aerosol administration as 1% solution; type: functional
Method in brief: (§3)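 Guinea pigs given propranolol 0.1 mg/kg iv 5 min before 5-min ultrasonic nebulizer exposure to aqueous, NaOH-neutralized drug (% w/v) or distilled water, breathing spontaneously. LTD4 50 µg/kg iv 30 s after exposure; tracheal pressure change.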

[20] = test system: Cavia porcellus; assay: Time taken for inhibition of antigen induced bronchoconstriction in guinea pig to decrease to 40%, compound administered at a concentration of 1%, for 5 min by aerosol; type: organism-based; details: in vivo, inhaled_or_intranasal
Method in brief: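 Aerosol guinea pig bronchoconstriction with antigen challenge; drug given as 1% nebulized solution for 5 min. Duration taken as time for inhibition to fall to 40%.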

[21] = test system: Cavia porcellus; assay: Duration of action of leukotriene D4 as time for inhibition to decrease to 40%, compound was administered at a dose of 10 mg/kg; type: ADME, organism-based; parameters: dose 10 mg/kg; details: guinea pig, in vivo
Method in brief: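 Intravenous guinea pig bronchoconstriction with LTD4 challenge; drug 10 mg/kg iv. Duration taken as time for inhibition to fall to 40%.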

[22] = test system: Cavia porcellus; assay: In vivo guinea pig bronchoconstriction against leukotriene B4 (when administered at a concentration of 1%, by aerosol); Not active; details: Lung
[23] = test system: Cavia porcellus; assay: as §2; type: functional, organism-based; method in brief: as §3
[24] = test system: Cavia porcellus; assay: Activity against histamine induced bronchoconstriction in guinea pig, no significant inhibition when compound dose (10 mg/kg) given intravenously; Not active.; type: functional, organism-based
[25] = target: T1, Cysteinyl leukotriene receptor 1 (Cavia porcellus) (UniProt Q2NNR5); assay: Inhibitory activity of compound to block binding of radiolabeled leukotriene D4 to receptor sites in homogenized guinea pig lung at 10 uM
T1 sequence (whole entry): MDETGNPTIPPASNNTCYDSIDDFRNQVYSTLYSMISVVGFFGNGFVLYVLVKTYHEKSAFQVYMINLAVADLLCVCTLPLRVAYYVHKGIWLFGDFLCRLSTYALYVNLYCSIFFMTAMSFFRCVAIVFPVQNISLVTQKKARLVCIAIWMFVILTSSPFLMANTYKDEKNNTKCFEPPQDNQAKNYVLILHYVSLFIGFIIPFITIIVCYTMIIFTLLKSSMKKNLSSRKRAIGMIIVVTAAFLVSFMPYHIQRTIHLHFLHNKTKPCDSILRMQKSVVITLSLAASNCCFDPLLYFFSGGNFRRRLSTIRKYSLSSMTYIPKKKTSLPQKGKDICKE
Method in brief: (§4)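 Lung from male Hartley guinea pigs (400–500 g), homogenized in sucrose/Tris pH 7.5 with protease inhibitors; 30000g membrane pellet in 10 mM PIPES pH 7.5, 50 mM NaCl. Binding: Tyrode, 0.1% BSA, 1 mM glycine, 1 mM cysteine, 3.5 nM [3H]LTD4, 100–200 µg protein, 20 °C, 30 min; glass-fiber filtration. Nonspecific with 10^-6 M LTD4. Triplicate screen at 10 µM; IC50 by linear regression.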

[26] = test system: Cysteinyl leukotriene receptor 1 (Cavia porcellus); assay: Inhibitory activity of compound to block binding of radiolabeled Cysteinyl leukotriene D4 receptor sites in homogenized guinea pig lung at 10 uM
[27] = Inhibitory activity to inhibit Inophore-induced arachidonic acid metabolism (inhibition of PGE-2 formation) in rat; type: functional
Method in brief: (§5)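 Rat peritoneal macrophages adhered 90 min at 37 °C, labeled with [14C]arachidonic acid 90 min, washed. Compound 30 min at 37 °C, then A23187 0.5 µM for 20 min. LTB4 and PGE2 in medium by radioimmunoassay.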

[28] = species: Rattus norvegicus; assay: Inhibitory activity to inhibit Inophore-induced arachidonic acid metabolism (inhibition of LTB4 formation) in rat; Inactive = no significant inhibition at a concentration of 100 uM; type: functional, organism-based; method in brief: as §5
[29] = target: T1, Cysteinyl leukotriene receptor 1 (Cavia porcellus); details: Lung, 10 uM
[30] = target: T2, Cysteinyl leukotriene receptor 1 (Cavia porcellus, UniProt Q2NNR5); assay: Inhibitory activity of compound to block binding of [3H]leukotriene D4 to Cysteinyl leukotriene D4 receptor sites in homogenized guinea pig lung; method in brief: as §4
T2 sequence (Q2NNR5 whole entry): T1 sequence (whole entry)

Dual specificity calcium/calmodulin-dependent 3',5'-cyclic nucleotide phosphodiesterase 1A, sequence (P14100 whole entry): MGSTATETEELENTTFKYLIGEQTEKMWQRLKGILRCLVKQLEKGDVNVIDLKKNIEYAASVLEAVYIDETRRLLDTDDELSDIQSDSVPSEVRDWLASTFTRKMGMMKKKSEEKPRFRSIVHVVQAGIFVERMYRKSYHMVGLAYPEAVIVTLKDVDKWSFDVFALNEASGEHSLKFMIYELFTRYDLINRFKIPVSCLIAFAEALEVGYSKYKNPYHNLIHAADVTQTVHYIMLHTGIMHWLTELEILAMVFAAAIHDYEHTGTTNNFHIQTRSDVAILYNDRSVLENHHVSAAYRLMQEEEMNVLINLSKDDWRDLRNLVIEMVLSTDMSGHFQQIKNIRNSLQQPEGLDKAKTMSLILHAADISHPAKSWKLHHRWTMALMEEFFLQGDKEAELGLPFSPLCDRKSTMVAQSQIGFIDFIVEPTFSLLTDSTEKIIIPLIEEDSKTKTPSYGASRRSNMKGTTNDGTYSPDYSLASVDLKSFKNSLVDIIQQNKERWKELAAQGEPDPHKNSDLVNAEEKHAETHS

inhibition [25]: 39%
inhibition [26]: 39%
SMILES: CCCc1c(OCCCCCCCOc2cc3c(cc2C(C)=O)CCC(C(=O)O)O3)ccc(C(C)=O)c1O (stereo not given)
Inhibition [19]: 44%

IC50 [27]: 10000 nM
IC50 [28]: Not Active
SMILES: O=C(O)c1ccc(OCCn2ccnc2)cc1 [DAZOXIBEN]

Continued, compound first:

SMILES: CCCc1c(OCCCCCOc2cc3c(cc2C(C)=O)CCC(c2nnn[nH]2)O3)ccc(C(C)=O)c1O (stereo not given)
inhibition in vivo at 1 mg/kg [1]: 0%
inhibition [2]: 60%

SMILES: CCCc1c(OCC(O)COc2ccc3c(=O)cc(C(=O)O)oc3c2CCC)ccc(C(C)=O)c1O (stereo not given) [FPL-55712]
inhibition [3]: inactive
Kb [4]: 1000 nM
ED50 [5]: 6 mg/kg
inhibition [6]: inactive
Duration [7]: 60 min
inhibition [8]: inactive
IC50 [9]: 40000 nM
ED50 [10]: 2 mg/kg
ED50 [11]: 2 mg/kg
Duration [12]: 50 min
Duration [13]: 6 min
inhibition in vivo at 10 mg/kg [14]: 92%
IC50 [15]: 50 nM
ED50 [16]: 1 mg/kg
inhibition [17]: inactive
inhibition [18]: inactive
Inhibition [19]: 64%
Duration [20]: 270 min
Duration [21]: 6 min
inhibition [22]: inactive
IC50 [23]: 0.5 % conc
inhibition [24]: inactive

SMILES: CCCc1c(OCCCCCOc2cc3c(cc2C(C)=O)CCC(CCC)(C(=O)O)O3)ccc(C(C)=O)c1O (stereo not given)
inhibition [29]: 70%
ED50 [10]: 8 mg/kg
inhibition in vivo at 10 mg/kg [14]: 56%
IC50 [30]: 2000 nM
Inhibition [19]: 51%
IC50 [23]: 0.9 % conc
